Calls of active or inactive are those of the source. The rule behind the calls is not given here.
Experiments:
Bel-7402 [1] = assay: Induction of apoptosis in human Bel7402 cells assessed as late apoptotic cells at 0.1 uM after 72 hrs by Annexin V/propidium iodide staining based flow cytometric analysis (reference value: 3.6%); type: functional
Summary of the method: (§1)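 BEL-7402 cells (3 × 10⁵ per well, 6-well plates) exposed for 72 h. Harvested, PBS-washed, resuspended in cold binding buffer with annexin V–FITC and PI, and stained 15 min in the dark at room temperature. Early apoptotic, late apoptotic and necrotic fractions quantified by flow cytometry.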

U-118-MG = assay: Antiproliferative activity against human U118MG cells after 72 hrs by SRB assay; type: functional, cell-based; settings: pooled result: one value given for 25 cell lines, strains, targets or settings
Summary of the method: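 Adherent cells seeded in 96-well plates and exposed in triplicate to compound for 72 h at 37 °C, humidified. Fixed with 10% ice-cold trichloroacetic acid, stained with 0.4% sulforhodamine B in 1% acetic acid, and absorbance read at 540 nm. IC50 fitted by four-parameter logistic; mean of at least three independent experiments.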

K562 [2] = assay: Antiproliferative activity against human K562 cells after 72 hrs by MTT assay; type: functional, cell-based; settings: K562, 72 h
Summary of the method: (§2)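 Cells seeded and dosed in triplicate for 72 h. Suspension lines (HL-60, K-562, K562/ADR, HL-60/MX2) were read by MTT: 5 mg/mL MTT stock added, 4 h at 37 °C, formazan dissolved in 10% SDS/5% isobutanol/10 mM HCl, A570. Adherent lines were read by SRB: fixed with cold 10% TCA, stained with 0.4% SRB in 1% acetic acid, A540. IC50 from four-parameter logistic fit; mean of ≥3 independent experiments.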

Bel-7402 [3] = assay: Induction of apoptosis in human Bel7402 cells assessed as necrotic cells at 0.1 uM after 72 hrs by Annexin V/propidium iodide staining based flow cytometric analysis (reference value: 0.38%); type: functional; summary of the method: as §1
A549 = assay: Antiproliferative activity against human A549 cells assessed as reduction in viability after 72 hrs by SRB assay; type: functional, cell-based; settings: A549, 72 h; summary of the method: as §2
[4] = Resistance factor, ratio of IC50 for human KB/VCR cells to IC50 for human KB cells; type: functional
Summary of the method: (§3)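 72 h treatment in triplicate; suspended lines (HL-60, K-562, K562/ADR, HL-60/MX2) read by MTT (4 h, SDS/isobutanol/HCl solubilization, 570 nm); adherent KB and KB/VCR (MEM, 10% FBS) by SRB after TCA fixation (540 nm); IC₅₀ by four-parameter logistic fit, mean of ≥3 independent experiments.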

HL-60 = assay: Antiproliferative activity against human HL60 cells after 72 hrs by MTT assay; type: functional, cell-based; settings: HL-60, 72 h; summary of the method: as §2
HL60/MX2 = assay: Antiproliferative activity against human HL60/MX2 cells after 72 hrs by MTT assay; type: functional, cell-based; settings: HL60/MX2, 72 h; summary of the method: as §2
[5] = Resistance factor, ratio of IC50 for human HL60/MX2 cells to IC50 for human HL60 cells; type: functional; summary of the method: as §3
Bel-7402 [6] = assay: Induction of apoptosis in human Bel7402 cells assessed as early apoptotic cells at 0.1 uM after 72 hrs by Annexin V/propidium iodide staining based flow cytometric analysis (reference value: 3.66%); type: functional; summary of the method: as §1
Bel-7402 [7] = assay: Antiproliferative activity against human Bel7402 cells assessed as reduction in viability after 72 hrs by SRB assay; type: functional, cell-based; settings: Bel-7402, 72 h; summary of the method: as §2
Bel-7402 [8] = assay: Inhibition of DNA synthesis in human Bel7402 cells assessed as reduction in BrdU incorporation preincubated for 1 hr followed by BrdU addition for 30 mins by FITC/propidium iodide staining based flow cytometry; type: functional, cell-based
Summary of the method: (§4)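 BEL-7402 cells (3 × 10⁵ per well) exposed to compounds 1 h, then labeled with 10 μM BrdU for 30 min; trypsinized, fixed in 70% ethanol at −20 °C ≥1 h, 2 N HCl 20 min, neutralized with 0.1 M borate, stained with anti-BrdU-FITC plus PI 30 min; BrdU-positive cells quantified by flow cytometry; three independent experiments, mean + SD.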

[9] = Resistance factor, ratio of IC50 for human K562/ADR cells to IC50 for human K562 cells; type: functional; summary of the method: as §3
Bel-7402 [10] = assay: Inhibition of DNA synthesis in human Bel7402 cells assessed as BrdU incorporation at 0.1 uM preincubated for 1 hr followed by BrdU addition for 30 mins by FITC/propidium iodide staining based flow cytometry (reference value: 35.5%); type: functional; parameters: scale not given: the % may be the effect or the level left; summary of the method: as §4
K562/Adr = assay: Antiproliferative activity against human K562/ADR cells after 72 hrs by MTT assay; type: functional, cell-based; summary of the method: as §2
[11] = Antiproliferative activity against human KB/VCR cells after 72 hrs by SRB assay; type: functional, cell-based; summary of the method: as §2
Bel-7402 [12] = assay: Induction of apoptosis in human Bel7402 cells assessed as viable cells at 0.1 uM after 72 hrs by Annexin V/propidium iodide staining based flow cytometric analysis (reference value: 92.4%); type: functional; settings: Bel-7402, 72 h, read-out: Activity
Bel-7402 [13] = assay: Induction of apoptosis in human Bel7402 cells assessed as viable cells at 1 uM after 72 hrs by Annexin V/propidium iodide staining based flow cytometric analysis (reference value: 92.4%); type: functional; settings: Bel-7402, 72 h, read-out: Activity
KB [14] = assay: Antiproliferative activity against human KB cells after 72 hrs by SRB assay; type: functional, cell-based; summary of the method: as §2
Bel-7402 [15] = assay: Induction of apoptosis in human Bel7402 cells assessed as necrotic cells at 10 nM after 72 hrs by Annexin V/propidium iodide staining based flow cytometric analysis (reference value: 0.38%); type: functional
Bel-7402 [16] = assay: Induction of apoptosis in human Bel7402 cells assessed as necrotic cells at 1 nM after 72 hrs by Annexin V/propidium iodide staining based flow cytometric analysis (reference value: 0.38%); type: functional
K562 [17] = assay: Cell cycle arrest in human K562 cells assessed as delay in progression of S-phase to G2-phase at 1 to 10 nM pre-treated with aphidicolin for 16 hrs followed by compound addition measured up to 24 hrs by propidium iodide staining-based flow cytometric method; type: functional
KB [18] = assay: Cell cycle arrest in human KB cells assessed as delay in progression of S-phase to G2-phase at 10 nM pre-treated with aphidicolin for 16 hrs followed by compound addition measured up to 12 hrs by propidium iodide staining-based flow cytometric method; type: functional
Summary of the method: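 Exponentially growing cells synchronized in early S phase with 0.2 μg/mL aphidicolin for 16 h. Cells released into fresh medium with or without compound for set times. Ethanol-fixed, stained with PI/RNase, and cell cycle distribution read by flow cytometry. Representative of three independent experiments.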

Bel-7402 [19] = assay: Induction of apoptosis in human Bel7402 cells assessed as viable cells at 1 nM after 72 hrs by Annexin V/propidium iodide staining based flow cytometric analysis (reference value: 92.4%); type: functional; settings: Bel-7402, 72 h, read-out: Activity
[20] = Antiproliferative activity against human MRC9 cells assessed as reduction in viability after 72 hrs by SRB assay; type: cell-based; settings: MRC9, 72 h; summary of the method: as §2
Bel-7402 [21] = assay: Induction of apoptosis in human Bel7402 cells assessed as early apoptotic cells at 1 nM after 72 hrs by Annexin V/propidium iodide staining based flow cytometric analysis (reference value: 3.66%); type: functional; summary of the method: as §1

SMILES	Activity (Bel-7402 [1]) [%]	IC50 (U-118-MG) [nM]	IC50 (K562 [2]) [nM]	Activity (Bel-7402 [3]) [%]	IC50 (A549) [nM]	Ratio IC50 [4]	IC50 (HL-60) [nM]	IC50 (HL60/MX2) [nM]	Ratio IC50 [5]	Activity (Bel-7402 [6]) [%]	IC50 (Bel-7402 [7]) [nM]	inhibition (Bel-7402 [8])	Ratio IC50 [9]	Activity (Bel-7402 [10]) [%]	IC50 (K562/Adr) [nM]	IC50 [11] [nM]	viability at 0.1 µM (Bel-7402 [12]) [%]	IC50 (KB [14]) [nM]	other results
COc1cc2c3c(c4cc(OC)c(OC)cc4c2cc1OC)[C@H](O)[C@@H]1CCCN1C3	2.22	167	98.4	0.37	283	1.1	213	278	1.3	2.86	110	Dose-dependent effect	1.4	32.5	138	65.2	94.6	58.2	viability at 1 µM (Bel-7402 [13]): 94.7%
COc1cc2c3c(c4ccc(O)cc4c2cc1OC)CN1CCCC[C@@H]1C3	19.8	2.1	2.2	2.57	0.7	0.8	1.8	1.7	0.9	5.16	1.7	Dose-dependent effect	1.2	4.83	2.6	1	72.4	1.2	Activity (Bel-7402 [15]): 0.94%; Activity (Bel-7402 [16]): 0.39%; Activity (K562 [17]): Active; Activity (KB [18]): Active; viability at 0.001 µM (Bel-7402 [19]): 94.4%; IC50 [20]: 2.2 nM; Activity (Bel-7402 [21]): 3.11%

Source: ChEMBL document CHEMBL4049418, “6-OH-Phenanthroquinolizidine Alkaloid and Its Derivatives Exert Potent Anticancer Activity by Delaying S Phase Progression” (J Med Chem, 2017)
